Data set [1] has as its system T-24. Nature of the data set: Effect on light absorption in human T24 cells up to 10 uM after 1 hr at 490 nanometer. The format is functional, cell-based. An outline of the steps: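 T24 cells treated at 1−10 μM for 1 h, then absorbance read at 490 nm to check for interference with the MTT read-out.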
Data set [2] concerns T-24. Nature of the data set: Induction of apoptosis in human T24 cells assessed as late apoptotic cells at 10 uM by Annexin V-FITC/propidium iodide based flow cytometric analysis (reference value: 0.193%). The format is functional.
In data set [3] the test system is T-24. The data set can be described thus: Effect on Bcl-xl protein expression in human T24 cells at 1 to 10 uM after 24 hrs by Western bot method. The format is functional, cell-based. An outline of the steps: (§1)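 T24 cells, 3 × 10^5 per well, grown to 85−95% confluence, then exposed to 0−10 μM for 24 h. Whole-cell extracts in sample buffer run on SDS-polyacrylamide gels and transferred to nitrocellulose. Blots probed with primary antibodies and AP-linked anti-rabbit IgG, detected by ECL. Blots stripped and reprobed for β-actin as loading control.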

Data set [4] has as its system T-24. Nature of the data set: Cell cycle arrest in human T24 cells assessed as effect on cyclin D expression up to 10 uM after 24 hrs by Western blot analysis. The format is functional, cell-based. An outline of the steps:
as §1
Background: In western blotting, separated proteins are transferred to a membrane and probed.

In data set [5] the test system is T-24. Nature of the data set: Induction of apoptosis in human T24 cells assessed as early apoptotic cells at 1 uM by Annexin V-FITC/propidium iodide based flow cytometric analysis (reference value: 1.79%). Format: functional. (A flow cytometer gives signals particle by particle.)
Data set [6] deals with J82. Nature of the data set: Cell cycle arrest in human J82 cells assessed as accumulation at G2 phase at 10 uM after 48 hrs by propidium iodide staining based FACS analysis (reference value: 10.92 %). Format: functional. The method in brief: (§2)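 Cells treated with 1−10 μM for 48 h, trypsinized, and fixed in 70% ethanol. Stained with 50 μg/mL propidium iodide and phase distribution analyzed by flow cytometry. Mean ± SD from three independent measurements.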

In data set [7] the test system is T-24. The data set can be described thus: Induction of apoptosis in human T24 cells assessed as activation of caspase-3 at 10 uM by FITC-DEVD-FMK based flow cytometric analysis (reference value: 2.8%).
In data set [8] the test system is T-24. The data set can be described thus: Effect on cell cycle distribution in human T24 cells assessed as late apoptotic cells at 5 uM after 1 hr by Annexin V-FITC/propidium iodide staining based FACS analysis relative to control. Format: functional.
In data set [9] the test system is Mus musculus. Nature of the data set: Toxicity in BALB/C nude mouse xenografted with human HepG2 cells at 6 to 12 mg/kg, ip administered every 2 days for 16 days. The format is organism-based. To be noted: in vivo. The method in brief: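 Male BALB/C nude mice with HepG2 flank xenografts, n = 6/group. Given ip 6 or 12 mg/kg every 2 days in 5% DMSO/saline; vehicle and HCPT 6 mg/kg as controls. Clinical signs, food intake and body weight monitored; tumour size and weight measured three times weekly.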
(Xenograft models place foreign cells or tissue in a host animal.)

Data set [10] has as its system T-24. Nature of the data set: Induction of apoptosis in human T24 cells assessed as activation of caspase-3 at 5 uM by FITC-DEVD-FMK based flow cytometric analysis (reference value: 2.8%).
Data set [11] concerns T-24. The data set can be described thus: Effect on cell cycle distribution in human T24 cells assessed as early apoptotic cells at 10 uM after 1 hr by Annexin V-FITC/propidium iodide staining based FACS analysis relative to control. Format: functional.
Data set [12] deals with T-24. The data set can be described thus: Induction of apoptosis in human T24 cells assessed as apoptotic inducing factor translocation from mitochondria to nucleus at 1 to 10 uM after 48 hrs by Hoechst 33258 staining based fluorescence confocal microscopic analysis. Format: functional, cell-based. The method in brief: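 T24 cells on glass slides, treated for 48 h. Fixed in 4% paraformaldehyde, permeabilised with 1% Triton X-100, nuclei stained with Hoechst 33258 (final 0.5 μg/mL). Imaged by confocal fluorescence microscopy.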

Data set [13] concerns the target Cellular tumor antigen p53 (Homo sapiens) (UniProt P04637). Nature of the data set: Induction of phospho-p53 accumulation in human T24 cells assessed as activation of bak at 1 to 10 uM after 48 hrs by Hoechst 33258 staining based fluorescence confocal microscopic analysis. The format is cell-based. The method in brief: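 T24 cells treated for 48 h, fixed in 4% paraformaldehyde. Immunostained with antibody to active (N-terminal) Bak and a Cy3-conjugated secondary antibody. Imaged by confocal microscopy at 400×.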

For data set [14], the system named is T-24. Nature of the data set: Induction of membrane disruption in human T24 cells at 1 to 10 uM after 1 hr by propidium iodide staining based FACS analysis. Format: functional, cell-based. The method in brief:
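T24 cells exposed 1 h to 1–10 μM, then trypsinised and washed in PBS. Resuspended in 50 μg/mL propidium iodide in PBS and analysed immediately by flow cytometry with a 488 nm argon laser.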

Data set [15] deals with HepG2. Nature of the data set: Antitumor activity against human HepG2 cells xenografted in BALB/C nude mouse assessed as tumor growth inhibition at 12 mg/kg, ip administered every 2 days for 16 days relative to control. Format: functional. Conditions: read-out: TGI. The method in brief:
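Male BALB/c nude mice, 6 weeks old, given subcutaneous flank injections of 5 × 10^6 HepG2 cells. Mice with 80−200 mm3 tumors randomized, n = 6 per group, and dosed ip every other day with 6 or 12 mg/kg. Vehicle 5% DMSO in saline; HCPT 6 mg/kg as positive control. Tumor volume (lw²/2) and body weight measured three times weekly.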

Data set [16] has as its system T-24. Nature of the data set: Effect on cell cycle distribution in human T24 cells assessed as early apoptotic cells at 5 uM after 1 hr by Annexin V-FITC/propidium iodide staining based FACS analysis relative to control. The format is functional.
For data set [17], the system named is T-24. Nature of the data set: Effect on Bcl-2 expression in human T24 cells up to 10 uM after 24 hrs by Western blot analysis. Format: functional, cell-based. An outline of the steps:
as §1

Data set [18] deals with T-24. Nature of the data set: Induction of apoptosis in human T24 cells assessed as late apoptotic cells at 1 uM by Annexin V-FITC/propidium iodide based flow cytometric analysis (reference value: 0.193%). The format is functional.
Data set [19] concerns J82. The data set can be described thus: Cell cycle arrest in human J82 cells assessed as accumulation at G1 phase at 10 uM after 48 hrs by propidium iodide staining based FACS analysis (reference value: 42.29 %). Format: functional. The method in brief:
as §2

The subject of data set [20] is T-24. Nature of the data set: Induction of apoptosis in human T24 cells assessed as live cells at 1 uM by Annexin V-FITC/propidium iodide based flow cytometric analysis (reference value: 89.5%). The format is functional.
The target of data set [21] is Cellular tumor antigen p53 (Homo sapiens) (UniProt P04637). The data set can be described thus: Activation of p53 in human T24 cells assessed as increase in cyclinE-CDK2 complex formation up to 10 uM after 24 hrs by Western blot analysis. The format is cell-based. The method in brief:
as §1

The subject of data set [22] is T-24. The data set can be described thus: Induction of apoptosis in human T24 cells assessed as necrotic cells at 1 uM by Annexin V-FITC/propidium iodide based flow cytometric analysis (reference value: 8.53%). Format: functional.
For data set [23], the system named is Mus musculus. Nature of the data set: Effect on p53 expression in BALB/C nude mouse xenografted with human T24 cells at 6 to 12 mg/kg, ip administered every 2 days for 16 days by immunoblot analysis.
The test system of data set [24] is HepG2. Nature of the data set: Antiproliferative activity against human HepG2 cells by MTT assay. The format is functional, cell-based. An outline of the steps: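 Cell lines cultured in RPMI 1640 with 10% FBS. Viability read by MTT (5 mg/mL, 4 h at 37 °C), with formazan dissolved in DMSO and absorbance taken at 490 nm. Viability (%) = A490 treated / A490 control × 100. IC50 taken from dose-response curves, from three independent experiments each run in triplicate.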

Molecules are shown by their SMILES. Activity calls are given as the source filed them. The calls are words filed in the database; no cut-off is given here.

Sequence of Cellular tumor antigen p53 (Homo sapiens) (P04637 whole entry, looked up): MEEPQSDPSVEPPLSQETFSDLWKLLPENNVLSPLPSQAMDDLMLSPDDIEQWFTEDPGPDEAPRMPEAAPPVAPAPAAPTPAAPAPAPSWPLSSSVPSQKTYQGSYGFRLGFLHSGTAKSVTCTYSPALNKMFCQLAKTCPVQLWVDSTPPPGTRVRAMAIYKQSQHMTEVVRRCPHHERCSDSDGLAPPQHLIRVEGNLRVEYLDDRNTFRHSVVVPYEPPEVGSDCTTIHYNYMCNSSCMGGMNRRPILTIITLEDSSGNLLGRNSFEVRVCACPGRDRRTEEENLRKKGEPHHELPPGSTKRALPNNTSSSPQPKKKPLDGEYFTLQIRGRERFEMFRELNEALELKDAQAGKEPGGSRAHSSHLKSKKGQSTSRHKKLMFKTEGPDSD

`CN(C)CCNc1nn2c(=O)c3cc(Br)ccc3nc2c2ccccc12`: the result with T-24 [1], with T-24 [3], in the data set on T-24 [4], in the data set with T-24 [14], with T-24 [17] and in the data set with Mus musculus [23] was inactive. For the same molecule, the Activity with T-24 [2] is given as 40.7%; in the data set with T-24 [5], 4.22%; in the data set with J82 [6], 23.67%; in the data set on T-24 [7] it was 50%; in the data set on T-24 [8], 0%; in the data set on Mus musculus [9] it was “Non-Toxic”. For the same molecule, the Activity stood at 17.6% in the data set with T-24 [10]; 0% with T-24 [11]; 0% with T-24 [16]; 5.29% in the data set with T-24 [18]; 12.13% with J82 [19]; 83.7% with T-24 [20]. For the same molecule, the Activity with T-24 [22] is 6.77%. Further, the outcome (in the data set with T-24 [12]; in data set [13]; in [21]) was Active. Further, in the data set with HepG2 [15], the inhibition in vivo at 12 mg/kg is 61.3%. For the same molecule, 3.8 µM corresponded to half-maximal inhibition in the data set with HepG2 [24] (IC50).

Source of the values: ChEMBL document CHEMBL4017491, “Phthalazino[1,2-b]quinazolinones as p53 Activators: Cell Cycle Arrest, Apoptotic Response and Bak-Bcl-xl Complex Reorganization in Bladder Cancer Cells” (J Med Chem, 2017).
